In ChEMBL document CHEMBL3751743, “Synthesis and anti-cancer screening of novel heterocyclic-(2H)-1,2,3-triazoles as potential anti-cancer agents” (Medchemcomm, 2015):

What was measured:
Type in all cases: functional
[1] = Cytotoxicity against human DU145 cells after 48 hrs by SRB assay; details: DU-145, 48 h
Summary of the method: (§1)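 NCI-60 five-dose screen: compounds dissolved in DMSO/H2O, tested at five 10-fold dilutions (10^-4 to 10^-8 M) for 48 h. Growth measured by sulforhodamine B optical density at time zero and after 48 h drug or vehicle exposure. Percentage growth calculated relative to control. GI50 is the molar concentration giving 50% reduction in net cell growth versus day-0 cell numbers.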

MCF7 = test: Cytotoxicity against human MCF7 cells after 48 hrs by SRB assay; details: MCF7, 48 h; summary of the method: as §1
MDA-MB-231 = test: Cytotoxicity against human MDA-MB-231 cells after 48 hrs by SRB assay; details: MDA-MB-231, 48 h; summary of the method: as §1
[2] = Cytotoxicity against human Hs 578T cells after 48 hrs by SRB assay; summary of the method: as §1
[3] = Cytotoxicity against human BT549 cells after 48 hrs by SRB assay; details: BT-549, 48 h; summary of the method: as §1
T47D = test: Cytotoxicity against human T47D cells after 48 hrs by SRB assay
Summary of the method: (§2)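 NCI-60 five-dose screen. Compounds dissolved in DMSO/H2O and tested at five 10-fold dilutions (10^-4 to 10^-8 M) for 48 h. Growth read by sulforhodamine B optical density at time zero and after 48 h of exposure to compound or vehicle. Percent growth calculated against control. GI50 is the molar concentration giving 50% reduction in net cell growth relative to cell number on day 0.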

MDA-MB-468 = test: Cytotoxicity against human MDA-MB-468 cells after 48 hrs by SRB assay; details: MDA-MB-468, 48 h; summary of the method: as §1
CCRF-CEM = test: Cytotoxicity against human CCRF-CEM cells after 48 hrs by SRB assay; summary of the method: as §1
[4] = Cytotoxicity against human HL-60(TB) cells after 48 hrs by SRB assay; details: HL-60, 48 h; summary of the method: as §1
K562 = test: Cytotoxicity against human K562 cells after 48 hrs by SRB assay; details: K562, 48 h; summary of the method: as §1
[5] = Cytotoxicity against human MOLT4 cells after 48 hrs by SRB assay; details: MOLT-4, 48 h; summary of the method: as §1
[6] = Cytotoxicity against human RPMI8226 cells after 48 hrs by SRB assay; details: RPMI-8226, 48 h; summary of the method: as §1
A549 = test: Cytotoxicity against human A549 cells after 48 hrs by SRB assay; details: A549, 48 h; summary of the method: as §1
EKVX = test: Cytotoxicity against human EKVX cells after 48 hrs by SRB assay
Summary of the method: (§3)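 NCI-60 five-dose screen: compounds in DMSO/H2O tested at 10^-4 to 10^-8 M (10-fold steps) for 48 h. Cell mass read by sulforhodamine B optical density at time zero and after exposure to compound or vehicle. GI50 is the concentration giving 50% reduction in net cell growth relative to day-0 cell numbers.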

[7] = Cytotoxicity against human HOP62 cells after 48 hrs by SRB assay; details: HOP-62, 48 h; summary of the method: as §3
[8] = Cytotoxicity against human HOP92 cells after 48 hrs by SRB assay; details: HOP-92, 48 h; summary of the method: as §1
NCI-H226 = test: Cytotoxicity against human NCI-H226 cells after 48 hrs by SRB assay; details: NCI-H226, 48 h; summary of the method: as §1
NCI-H23 = test: Cytotoxicity against human NCI-H23 cells after 48 hrs by SRB assay; details: NCI-H23, 48 h; summary of the method: as §1
NCI-H460 = test: Cytotoxicity against human NCI-H460 cells after 48 hrs by SRB assay; details: NCI-H460, 48 h; summary of the method: as §1
NCI-H522 = test: Cytotoxicity against human NCI-H522 cells after 48 hrs by SRB assay; details: NCI-H522, 48 h; summary of the method: as §1
[9] = Cytotoxicity against human COLO205 cells after 48 hrs by SRB assay; details: COLO 205, 48 h; summary of the method: as §1
[10] = Cytotoxicity against human HCC2998 cells after 48 hrs by SRB assay; details: HCC 2998, 48 h; summary of the method: as §1
[11] = Cytotoxicity against human HCT116 cells after 48 hrs by SRB assay; details: HCT-116, 48 h; summary of the method: as §1
[12] = Cytotoxicity against human HCT15 cells after 48 hrs by SRB assay; details: HCT-15, 48 h; summary of the method: as §1
HT-29 = test: Cytotoxicity against human HT-29 cells after 48 hrs by SRB assay; details: HT-29, 48 h; summary of the method: as §1
KM12 = test: Cytotoxicity against human KM12 cells after 48 hrs by SRB assay; details: KM12, 48 h; summary of the method: as §1
[13] = Cytotoxicity against human SW620 cells after 48 hrs by SRB assay; details: SW-620, 48 h; summary of the method: as §1
[14] = Cytotoxicity against human SF268 cells after 48 hrs by SRB assay; details: SF-268, 48 h; summary of the method: as §1
[15] = Cytotoxicity against human SF295 cells after 48 hrs by SRB assay; details: SF-295, 48 h; summary of the method: as §1
[16] = Cytotoxicity against human SF539 cells after 48 hrs by SRB assay; details: SF-539, 48 h; summary of the method: as §1
[17] = Cytotoxicity against human SNB19 cells after 48 hrs by SRB assay; details: SNB-19, 48 h; summary of the method: as §1
U-251 = test: Cytotoxicity against human U251 cells after 48 hrs by SRB assay; details: U-251, 48 h; summary of the method: as §2
[18] = Cytotoxicity against human LOXIMVI cells after 48 hrs by SRB assay; details: LOX IMVI; summary of the method: as §1
Malme-3M = test: Cytotoxicity against human MALME-3M cells after 48 hrs by SRB assay; summary of the method: as §3
M14 = test: Cytotoxicity against human M14 cells after 48 hrs by SRB assay; details: M14, 48 h; summary of the method: as §1
MDA-MB-435 = test: Cytotoxicity against human MDA-MB-435 cells after 48 hrs by SRB assay; details: MDA-MB-435, 48 h; summary of the method: as §1
SK-MEL-2 = test: Cytotoxicity against human SK-MEL-2 cells after 48 hrs by SRB assay; details: SK-MEL-2, 48 h; summary of the method: as §1
SK-MEL-28 = test: Cytotoxicity against human SK-MEL-28 cells after 48 hrs by SRB assay; details: SK-MEL-28, 48 h; summary of the method: as §1
SK-MEL-5 = test: Cytotoxicity against human SK-MEL-5 cells after 48 hrs by SRB assay; details: SK-MEL-5, 48 h; summary of the method: as §1
[19] = Cytotoxicity against human UACC257 cells after 48 hrs by SRB assay; details: UACC-257, 48 h; summary of the method: as §2
[20] = Cytotoxicity against human UACC62 cells after 48 hrs by SRB assay; details: UACC-62, 48 h; summary of the method: as §2
[21] = Cytotoxicity against human IGROV1 cells after 48 hrs by SRB assay; details: IGROV-1, 48 h; summary of the method: as §3
[22] = Cytotoxicity against human OVCAR3 cells after 48 hrs by SRB assay; details: OVCAR-3, 48 h; summary of the method: as §1
[23] = Cytotoxicity against human OVCAR4 cells after 48 hrs by SRB assay; details: OVCAR-4, 48 h; summary of the method: as §1
[24] = Cytotoxicity against human OVCAR5 cells after 48 hrs by SRB assay; details: OVCAR-5, 48 h; summary of the method: as §1
[25] = Cytotoxicity against human OVCAR8 cells after 48 hrs by SRB assay; details: OVCAR-8, 48 h; summary of the method: as §1
[26] = Cytotoxicity against human NCI-ADR-RES cells after 48 hrs by SRB assay; summary of the method: as §1
[27] = Cytotoxicity against human SKOV3 cells after 48 hrs by SRB assay; details: SK-OV-3, 48 h; summary of the method: as §1
786-0 = test: Cytotoxicity against human 786-0 cells after 48 hrs by SRB assay; details: 786-0, 48 h; summary of the method: as §1
A498 = test: Cytotoxicity against human A498 cells after 48 hrs by SRB assay; details: A498, 48 h; summary of the method: as §1
ACHN = test: Cytotoxicity against human ACHN cells after 48 hrs by SRB assay; summary of the method: as §1
[28] = Cytotoxicity against human Caki1 cells after 48 hrs by SRB assay; details: CAKI-1, 48 h; summary of the method: as §1
[29] = Cytotoxicity against human RXF393 cells after 48 hrs by SRB assay; details: RXF 393, 48 h; summary of the method: as §1
SN12C = test: Cytotoxicity against human SN12C cells after 48 hrs by SRB assay; summary of the method: as §1
[30] = Cytotoxicity against human TK10 cells after 48 hrs by SRB assay; details: TK-10, 48 h; summary of the method: as §2
[31] = Cytotoxicity against human UO31 cells after 48 hrs by SRB assay; details: UO-31, 48 h; summary of the method: as §2
[32] = Cytotoxicity against human PC3 cells after 48 hrs by SRB assay; details: PC-3, 48 h; summary of the method: as §1

SMILES: COc1ccc(-c2n[nH]nc2-c2csc3ccccc23)cc1OC
- GI50 [1]: 3770 nM
- GI50 (MCF7): 1450 nM
- GI50 (MDA-MB-231): 3210 nM
- GI50 [2]: 2250 nM
- GI50 [3]: 2170 nM
- GI50 (T47D): 2830 nM
- GI50 (MDA-MB-468): 630 nM
- GI50 (CCRF-CEM): 3290 nM
- GI50 [4]: 1700 nM
- GI50 (K562): 516 nM
- GI50 [5]: 3050 nM
- GI50 [6]: 3640 nM
- GI50 (A549): 4520 nM
- GI50 (EKVX): 3420 nM
- GI50 [7]: 2180 nM
- GI50 [8]: 921 nM
- GI50 (NCI-H226): 13200 nM
- GI50 (NCI-H23): 3940 nM
- GI50 (NCI-H460): 3560 nM
- GI50 (NCI-H522): 601 nM
- GI50 [9]: 2820 nM
- GI50 [10]: 4210 nM
- GI50 [11]: 2840 nM
- GI50 [12]: 1670 nM
- GI50 (HT-29): 2780 nM
- GI50 (KM12): 2280 nM
- GI50 [13]: 3090 nM
- GI50 [14]: 3690 nM
- GI50 [15]: 2330 nM
- GI50 [16]: 1840 nM
- GI50 [17]: 4670 nM
- GI50 (U-251): 2190 nM
- GI50 [18]: 3040 nM
- GI50 (Malme-3M): 13300 nM
- GI50 (M14): 1950 nM
- GI50 (MDA-MB-435): 337 nM
- GI50 (SK-MEL-2): 1440 nM
- GI50 (SK-MEL-28): 4630 nM
- GI50 (SK-MEL-5): 2830 nM
- GI50 [19]: 10900 nM
- GI50 [20]: 2770 nM
- GI50 [21]: 4210 nM
- GI50 [22]: 1940 nM
- GI50 [23]: 6330 nM
- GI50 [24]: 7910 nM
- GI50 [25]: 4240 nM
- GI50 [26]: 2390 nM
- GI50 [27]: 2370 nM
- GI50 (786-0): 3260 nM
- GI50 (A498): 2960 nM
- GI50 (ACHN): 3940 nM
- GI50 [28]: 3690 nM
- GI50 [29]: 2110 nM
- GI50 (SN12C): 8800 nM
- GI50 [30]: 2980 nM
- GI50 [31]: 2780 nM
- GI50 [32]: 3080 nM
